Screening results from PubChem BioAssay.
An excerpt weighted towards active compounds, which were near 5.9% of everything screened.
T cruzi growth-1 = T. cruzi proliferation inhibition | inhibition, % at 8.34 µM | 5.9% of 77,000 active | T. cruzi beta-gal in NIH3T3, GalScreen luminescence, 90 h;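 active means mean inhibition above about 93%, with at least 55% of replicates each passing it, limit read from the data, passing the limit was not always enough; inconclusive means only one of those two conditions holds; inactive means neither condition holds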
Pf Dd2 growth = P. falciparum Dd2 growth inhibition; SYBR Green, 72 h; stronger effect = lower value; activity change, % at 10 µM; 2.3% of 94,000 active; in the data active means activity change below about -80%; inconclusive means no clear call, values can overlap the other calls
IDH1 R132H inh = blocks human IDH1 R132H reductase activity; O75874; diaphorase/resazurin fluorescence, 60 min; inhibition, % at 10 µM; 0.18% of 70,000 active; AID 624101; in the data active means inhibition above about 34%; inconclusive means no clear call, values can overlap the other calls; inactive means below about 11%;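 further: 0% = DMSO and 100% = no enzyme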
Target sequence (O75874 whole entry R132H): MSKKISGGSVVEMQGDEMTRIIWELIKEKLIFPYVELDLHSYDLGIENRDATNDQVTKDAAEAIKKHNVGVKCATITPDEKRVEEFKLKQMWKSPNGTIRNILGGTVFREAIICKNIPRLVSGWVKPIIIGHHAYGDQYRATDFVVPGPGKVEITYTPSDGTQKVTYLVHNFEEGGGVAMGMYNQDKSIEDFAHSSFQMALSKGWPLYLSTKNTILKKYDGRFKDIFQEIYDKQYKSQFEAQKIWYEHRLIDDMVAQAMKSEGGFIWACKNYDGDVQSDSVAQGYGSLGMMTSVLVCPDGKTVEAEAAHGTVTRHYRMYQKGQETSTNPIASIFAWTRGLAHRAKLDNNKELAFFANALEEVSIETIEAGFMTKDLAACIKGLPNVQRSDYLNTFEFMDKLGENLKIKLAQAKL
GASC1 inh = blocks human GASC-1 (KDM4C) demethylase activity. AID 720574. GST-KDM4C 2-372, H3K9me3 peptide, LANCE TR-FRET. 0.15% of 96,000 active. inhibition, % at 12.5 µM;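 active means mean replicate inhibition above about 25%, with at least 55% of replicates also reaching it, limit read from the data, passing the limit was not always enough; inconclusive means only one of those two conditions met; inactive means neither condition met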
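Test system – GST-tagged GASC-1 (JMJD2C) catalytic fragment, aa 2-372 · Medium – HEPES buffer, pH 7.5, plus ascorbate · Reagent – H3K9me3 peptide with Fe(II)/2OG · Compound – one test concentration per compound · Timing – 30 min reaction, 60 min detection, RT · Technique – TR-FRET with Eu antibody and ULight streptavidin, EDTA stop · Read-out basis – inhibition from TR-FRET ratio decrease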
T cruzi growth-2 = blocks T. cruzi growth in NIH3T3 host cells; shares compounds with T cruzi growth-1; T. cruzi beta-gal in NIH3T3, GalScreen luminescence, 90 h; AID 651739; 72% of 5,600 active; inhibition, % at 8.35 µM;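 active means mean replicate inhibition above about 95% and at least 55% of replicates individually reaching it, limit read from the data; inconclusive means only one of the two criteria is met; inactive means neither criterion is met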
T cruzi growth-3 = blocks T. cruzi growth in NIH3T3 host cells; shares compounds with T cruzi growth-1; T. cruzi beta-gal in NIH3T3, GalScreen luminescence, 90 h; inhibition, % at 2.09 µM; 21% of 5,600 active;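 active means mean inhibition above about 95%, with at least 55% of replicates also reaching it, limit read from the data; inconclusive means meets just one of the two conditions; inactive means meets neither condition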;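 further: plate controls were neutral control median for no effect and positive control median for full effect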
3T3 cytotox = NIH/3T3 (mouse) viability loss; shares compounds with T cruzi growth-1; NIH/3T3 viability, CellTiter-Glo ATP luminescence, 90 h; cytotoxicity (signal decrease), % at 8.35 µM; 14% of 5,600 active;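 active means mean signal decrease across replicates above about 35% based on untreated-well scatter, with enough replicates individually passing, limit read from the data; inconclusive means no rule stated though some were filed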;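 further: 0% = median of neutral control wells and 100% = median of positive control wells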
3T3 cytotox 2 = kills mouse NIH/3T3 fibroblasts; shares compounds with T cruzi growth-1; NIH/3T3 viability, CellTiter-Glo ATP luminescence, 90 h; inhibition, % at 24.9 µM; 56% of 5,600 active;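 active means mean loss of cell viability signal at or above a set limit, and enough replicates individually reaching it; inconclusive means meets only the mean limit or only the replicate share; inactive means meets neither condition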;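 further: 0% = median of neutral control wells and 100% = median of positive control wells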
An asterisk follows results filed as active; ? = inconclusive; nt = not tested or not shown; ! = repeats disagree.

SMILES | T cruzi growth-1 | Pf Dd2 growth | IDH1 R132H inh | GASC1 inh | T cruzi growth-2 | T cruzi growth-3 | 3T3 cytotox | 3T3 cytotox 2
C[C@@H]1CN([C@@H](C)CO)S(=O)(=O)c2ccc(C#Cc3ccncc3)cc2O[C@@H]1CN(C)S(=O)(=O)c1ccc(F)cc1 | 114* | -83* | 3 | -5 | ? | 51 | 34* | 44*
CCCC#Cc1ccc([C@H]2[C@H](CO)N3CCCCN(C(=O)NC4CCCC4)C[C@@H]23)cc1 | ? | -36 | nt | 1 | 86 | ? | 48* | 105*
COc1ccc(S(=O)(=O)N(C)C[C@H]2Oc3ccc(NC(=O)Cn4cnnn4)cc3C(=O)N([C@@H](C)CO)C[C@@H]2C)cc1 | 100* | -25 | -1 | 0 | -13 | -14 | -6 | 14
CC(C)C#Cc1ccc2c(c1)O[C@H](CN(C)C(=O)c1ccccc1)[C@@H](C)CN([C@@H](C)CO)S2(=O)=O | 85 | -61 | -1 | -1 | nt | nt | nt | nt
C[C@@H]1CN([C@@H](C)CO)S(=O)(=O)c2ccc(C#Cc3ccccn3)cc2O[C@@H]1CN(C)C | nt | 22 | 0 | 0 | nt | nt | nt | nt
CCC(=O)N(C)C[C@H]1Oc2cc(C#CCC3CCCC3)ccc2S(=O)(=O)N([C@@H](C)CO)C[C@H]1C | 119* | -46 | 0 | -1 | 98* | 89 | 27 | 105*
Cc1ccccc1S(=O)(=O)N1CCCCN2[C@H](CO)[C@@H](c3ccc(-c4ccccc4)cc3)[C@@H]2C1 | 102* | 3 | nt | nt | 98* | 80 | 36* | 45*
Cc1cccc(-c2ccc([C@@H]3[C@H](CO)N4CCCCN(C(=O)NC(C)C)C[C@@H]34)cc2)c1 | 104* | -23 | nt | -1 | 110* | 84 | 24 | 105*
C[C@@H]1CN([C@@H](C)CO)C(=O)c2cc(NS(=O)(=O)c3ccc(F)cc3)ccc2O[C@@H]1CN(C)S(=O)(=O)c1ccc(Cl)cc1 | 92* | 14 | 0 | -1 | 110* | 49 | 23 | 46*
COc1c2c(cc3oc(CO[C@@H]4O[C@H](CO)[C@@H](O)[C@H](O)[C@H]4O)cc(=O)c13)OC(C(C)(C)O)C2 (some centres not stated) | nt | nt | 0 | nt | nt | nt | nt | nt
C[C@@H]1CN([C@@H](C)CO)C(=O)Cc2cc(NC(=O)Cc3ccccc3)ccc2O[C@@H]1CN(C)Cc1ccc(C(=O)Nc2ccccc2N)cc1 | 102* | -81* | nt | -1 | 106* | 80 | 31 | 39*
CCC(=O)N1C[C@H]2[C@@H](c3ccccc31)[C@@H](CO)N2C(=O)CC | 60 | -21 | nt | -1 | nt | nt | nt | nt
O=C(O)CCSc1nc(-c2ccccc2)c(-c2ccccc2)[nH]1 | nt | nt | 0 | nt | nt | nt | nt | nt
CCCC#Cc1ccc2c(c1)O[C@@H](CN(C)C(=O)c1ccccc1F)[C@@H](C)CN([C@H](C)CO)S2(=O)=O | 66 | -77 | 1 | -1 | nt | nt | nt | nt
CCSc1ccccc1C(=O)Nc1ccc(S(=O)(=O)Nc2ncccn2)cc1 | nt | nt | 0 | nt | nt | nt | nt | nt
C[C@H]1CCCCO[C@H](CN(C)Cc2ccc(Cl)c(Cl)c2)[C@@H](C)CN([C@@H](C)CO)C(=O)c2cc(NC(=O)Nc3ccc(F)cc3)ccc2O1 | 102* | -34 | nt | -2 | 95* | 112* | 2 | 7
C[C@@H]1CN([C@@H](C)CO)S(=O)(=O)c2ccc(C#CC3CCCC3)cc2O[C@@H]1CN(C)C(=O)c1cccc(F)c1 | 118* | -40 | -1 | 0 | 102* | 98* | 19 | 106*
O=C(C1c2ccccc2C(=O)N2CCc3ccccc3C12)N1CCCC1 (configuration not stated) | nt | nt | 1 | nt | nt | nt | nt | nt
C[C@H](CO)N1C[C@H](C)[C@@H](CN(C)S(=O)(=O)c2ccc(Cl)cc2)OCCCC[C@H](C)Oc2ccc(NC(=O)C3CCCCC3)cc2C1=O | 107* | -67 | nt | -1 | 104* | 46 | -22 | -4
Cc1ccccc1-c1ccc([C@H]2[C@@H](CO)N3CCCCN(C(=O)CN4CCOCC4)C[C@@H]23)cc1 | ? | 34 | nt | 0 | 83 | 59 | 29 | 29
COc1ccccc1NC(=O)Nc1ccc2c(c1)OC[C@@H](C)N(Cc1ccccc1Cl)C[C@@H](C)[C@H](OC)CN(C)C2=O | 127* | -97* | 0 | -2 | 104* | 112* | 1 | 14
